Records with an inconclusive call do not appear.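 Rule for the calls, unless noted: active = inhibition over a set limit, the all-compound mean plus 3 SD, in both replicate runs; inconclusive = over that limit in just one replicate run; inactive = at or under that limit in both runs.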
Columns and labels:
[1] = S. cerevisiae growth inhibition in permissive medium (OD615), pilot counter-assay for S. cerevisiae lifespan shortening project, permissive growth control (AID 705;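 active = growth inhibition above 25% in both replicates, a cutoff set 3 SD above the mean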); settings: OD615, 24 h, at 10 µM, active compounds read high
Procedure, shortened: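 assay system = Saccharomyces cerevisiae strain carrying genetically modified DeaD replicative-lifespan system | medium = SC raffinose/galactose permissive medium | dosing = 10 µM single dose, 0.25% DMSO | schedule = 24 h compound exposure at 30 °C after 4 h pre-growth | measured by = OD at 615 nm | read-out basis = growth inhibition from lowered OD615 after 24 h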

[2] = S. cerevisiae growth inhibition in restrictive medium, OD615, pilot screen, restrictive growth control, yeast lifespan reduction project (AID 706;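 active = growth inhibition above a set limit, 3 SD over mean compound inhibition, in both replicates, cut at about 43% in these data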;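 note: modified DeaD lifespan yeast strain shifted to restrictive glucose medium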); settings: OD615, 48 h, at 10 µM, active compounds read high
Procedure, shortened: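 Buffer or medium: CSMM-D glucose medium. Material: genetically modified Saccharomyces cerevisiae, DeaD replicative lifespan assay strain. Times: 48 h compound exposure at 30 °C. Measured by: optical density at 615 nm.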

[3] = doxorubicin toxicity protection in MRP-1 cells – H69AR cells, CellTiter-Glo, duplicate, MRP-1 activator project, pilot screen (AID 807;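 active = viability increase at or above a cutoff of the median across tested compounds plus 3 SD, cut at about 8.5% in these data, passing the limit was not always enough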;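 note: compound pretreatment 18-22 h then 72 h combined with doxorubicin; 0% = doxorubicin alone and 100% = vehicle without doxorubicin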); settings: H69AR viability with doxorubicin, CellTiter-Glo luminescence; at 10 µM; active compounds read high
[4] = viability of HCT116 without oncogenic beta-catenin – human colon tumor cells, pilot screen (AID 823;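 active = cell viability at or below a set limit in both duplicate runs, the limit being the all-compound median minus 4 SD, cut at about 23% in these data, passing the limit was not always enough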;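 note: 0% = wells killed by 20 µM Hyamine and 100% = untreated DMSO cell wells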); settings: HCT116 beta-catenin knockout viability, CellTiter-Glo, 60 h; at 10 µM; active compounds read low
[5] = viability of PTEN-null HCT116 cells – cell-based, HCT116 clonal line, CellTiter-Glo, pilot screen (AID 824;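 active = viability at or below 27.92% in each of two runs, the all-compound median minus 4 SD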;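 note: 0% = 20 µM Hyamine control and 100% = vehicle cell control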); settings: HCT116 PTEN-deleted viability, 60 h, at 10 µM, active compounds read low
[6] = RAM pathway blockade in budding yeast – dse1pr::URA3 reporter, 5-FOA selection, pilot screen (AID 869);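 note: 0% = DMSO wells with no growth and 100% = 10 µM 1-NA-PP1 with full growth; RAM network block rescues cells from 5-FOA so hits raise OD615 growth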; settings: S. cerevisiae dse1pr::URA3 5-FOA growth, OD615, 2 d; at 10 µM; active compounds read high; strain carries analog-sensitive mutant Cbk1 kinase
[7] = RAM signaling pathway blockade in yeast – S. cerevisiae, Pdr1DBD-CYC8 efflux-inhibited sensitized strain, primary screen (AID 1298;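 active = RAM network inhibition above 8.4% in each of two replicates, 3 SD over the compound average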;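 note: 0% = DMSO untreated cells without growth and 100% = 10 µM 1-NA-PP1 full growth; higher means more yeast growth rescued from 5-FOA killing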); settings: S. cerevisiae cbk1-as DSE1-URA3 strain, 5-FOA growth OD615, 2 d; at 50 µM; active compounds read high

COc1ccc(CN2CCN(C(=O)c3ccco3)CC2)cc1OCc1ccccc1
inactive: growth inhibition [1] -9.2% | growth inhibition [2] -18.8% | viability increase [3] -2.34% | viability [4] 88% | viability [5] 83.3% | inhibition [6] 0.95% | RAM network inhibition [7] 2.98%

COc1ccc(C(C)=O)cc1CSc1nnc(C)s1
inactive: growth inhibition [1] -9.51% | growth inhibition [2] -8.14% | viability increase [3] -2.37% | viability [4] 96.5% | viability [5] 96.8% | inhibition [6] -0.565% | RAM network inhibition [7] 0.11%

COc1ccc(CCNc2nc(=O)[nH]nc2C)cc1OC
inactive: growth inhibition [1] -14.6% | growth inhibition [2] -16.5% | viability increase [3] -1.65% | viability [4] 96% | viability [5] 96.5% | inhibition [6] 2.62% | RAM network inhibition [7] 0.16%

Cc1cc(Nc2cc(F)ccc2C)n2ncnc2n1
inactive: growth inhibition [1] -2.42% | growth inhibition [2] 9.4% | viability increase [3] -0.28% | viability [4] 102% | viability [5] 97.3% | inhibition [6] 3.77% | RAM network inhibition [7] 4.19%

O=C1Nc2cc(Cl)cnc2N2CCCC12 (stereo not drawn)
inactive: growth inhibition [1] -2.57% | growth inhibition [2] 8.33% | viability increase [3] -0.67% | viability [4] 97.7% | viability [5] 101% | inhibition [6] 0.905% | RAM network inhibition [7] 0%

COc1ccc(C2CC(c3ccc(Cl)cc3Cl)Nc3nc(N)nn32)cc1OC (stereo not drawn)
inactive: growth inhibition [1] 0.16% | growth inhibition [2] 22.6% | viability increase [3] 6.01% | viability [4] 88.2% | viability [5] 85.7% | inhibition [6] 0.4% | RAM network inhibition [7] 1.22%

CCOc1cc(CN2CCSCC2)ccc1O
inactive: growth inhibition [1] -8.12% | growth inhibition [2] -9.94% | viability increase [3] 0.51% | viability [4] 97% | viability [5] 101% | inhibition [6] 0.825% | RAM network inhibition [7] 4.67%

O=S(=O)(Nc1ccc(O)cc1)c1cccc2cccnc12
inactive: growth inhibition [1] -1.12% | growth inhibition [2] -4.81% | viability increase [3] -1.95% | viability [4] 93.9% | viability [5] 87% | inhibition [6] 2.25% | RAM network inhibition [7] 0.83%

Cn1c(=O)c2c(SCC(=O)NCc3ccco3)nc(CC(C)(C)C)nc2n(C)c1=O
inactive: growth inhibition [1] -3.79% | growth inhibition [2] -0.895% | viability increase [3] -4.81% | viability [4] 72.5% | viability [5] 70.6% | inhibition [6] 0.775% | RAM network inhibition [7] 5.97%

Cc1ccc(C)c(N2CCN(C(=O)CCc3nc4ccccc4[nH]3)CC2)c1
inactive: growth inhibition [1] 6.2% | growth inhibition [2] 7.36% | viability increase [3] 1.46% | viability [4] 80.9% | viability [5] 90.4% | inhibition [6] -0.165% | RAM network inhibition [7] -0.77%

Cn1c(Cn2c(=O)sc3ccccc32)nnc1SCC(=O)Nc1ccc2c(c1)OCO2
inactive: growth inhibition [1] -1.55% | growth inhibition [2] 7.6% | viability increase [3] -5.8% | viability [4] 105% | viability [5] 99.6% | inhibition [6] 2.34% | RAM network inhibition [7] 3.46%

CSc1nnc(Cn2c(=O)sc3ccccc32)n1C
inactive: growth inhibition [1] -4.88% | growth inhibition [2] -13% | viability increase [3] -1.82% | viability [4] 109% | viability [5] 99.4% | inhibition [6] 1.94% | RAM network inhibition [7] 6.98%

COc1ccc(OC)c(C2CC(=O)c3c([nH]c(C(=O)OCC4CCCO4)c3C)C2)c1 (stereo not drawn)
inactive: growth inhibition [1] -8.91% | growth inhibition [2] -10.4% | viability increase [3] -4.85% | viability [4] 43.8% | viability [5] 39% | inhibition [6] 1.52% | RAM network inhibition [7] 0.79%

c1ccc(OCCSc2ncnc3nc[nH]c23)cc1
inactive: growth inhibition [1] 3.62% | growth inhibition [2] 15.4% | viability increase [3] -0.26% | viability [4] 93.3% | viability [5] 87.4% | inhibition [6] 1.73% | RAM network inhibition [7] 3.23%

CCC(=O)N1C(C(=O)N2CCCC2)CSC1c1ccc(OC)cc1 (stereo not drawn)
inactive: growth inhibition [1] -12.1% | growth inhibition [2] -12.3% | viability increase [3] -3.3% | viability [4] 96% | viability [5] 97.5% | inhibition [6] -0.035% | RAM network inhibition [7] 0.53%

O=C1Nc2ccccc2C(O)(C(=O)NCc2ccco2)N1c1ccc(Cl)cc1 (stereo not drawn)
inactive: growth inhibition [1] -7.58% | growth inhibition [2] -16.5% | viability increase [3] -4.11% | viability [4] 98.6% | viability [5] 94.5% | inhibition [6] 1.98% | RAM network inhibition [7] 4.83%

CC(C)CNC1=CC(=O)CC(c2ccco2)C1 (stereo not drawn)
inactive: growth inhibition [1] -13% | growth inhibition [2] -15.9% | viability increase [3] -1.92% | viability [4] 91.5% | viability [5] 93.8% | inhibition [6] 1.17% | RAM network inhibition [7] -0.73%

CCCCn1c(CNC(=O)c2cccs2)nc2ccccc21
inactive: growth inhibition [1] -5.02% | growth inhibition [2] -5.51% | viability increase [3] -3.7% | viability [4] 101% | viability [5] 94.5% | inhibition [6] -0.215% | RAM network inhibition [7] -1.56%

CCOc1cc(-c2cc(N)n[nH]2)cc(OCC)c1OCC
inactive: growth inhibition [1] -14.5% | growth inhibition [2] -8.22% | viability increase [3] -2.48% | viability [4] 104% | viability [5] 91.5% | inhibition [6] 0.37% | RAM network inhibition [7] 0.35%

Cc1ccc2oc(=O)c3cnn(CC(=O)N4CCCCCC4)c3c2c1
inactive: growth inhibition [1] -11% | growth inhibition [2] -0.055% | viability increase [3] -3.69% | viability [4] 82.8% | viability [5] 89.1% | inhibition [6] 1.46% | RAM network inhibition [7] 2.05%

O=C(Cc1cccs1)NCCn1ccc2ccccc21
inactive: growth inhibition [1] -14.2% | growth inhibition [2] -11.5% | viability increase [3] -1.16% | viability [4] 90.3% | viability [5] 87.1% | inhibition [6] 0.32% | RAM network inhibition [7] 9.88%

O=C(NC1CCN(C(=O)N2c3ccccc3Sc3ccccc32)CC1)c1ccco1
inactive: growth inhibition [1] -3.83% | growth inhibition [2] -13.8% | viability increase [3] -3.6% | viability [4] 65.1% | viability [5] 59.7% | inhibition [6] -0.48% | RAM network inhibition [7] 4.1%

O=C1c2ccccc2C(=O)N1CCCCN(C(=O)c1ccco1)c1ccc(Cl)cc1
inactive: growth inhibition [1] -1.78% | growth inhibition [2] -17.5% | viability increase [3] -2.82% | viability [4] 102% | viability [5] 91.1% | inhibition [6] 2.79% | RAM network inhibition [7] 5.33%

CCOC(=O)c1cc2c(=O)n3ccccc3nc2n(CCOC)c1=NC(=O)C(C)(C)C
inactive: growth inhibition [1] -6.44% | growth inhibition [2] -18.2% | viability increase [3] -3.78% | viability [4] 93.6% | viability [5] 96.9% | inhibition [6] -0.545% | RAM network inhibition [7] 5.12%
